# High-throughput results (PubChem BioAssay)
# Rows were chosen to be rich in hits. Some 3.9% of all compounds tested hit in one or more screens of this group.
# TIM10 inh – inhibits growth of TIM10 yeast strain; inhibition, % at 10 µM; 330,000 compounds, 1.4% hits; S. cerevisiae TIM10 strain growth, BacTiter-Glo luminescence, 24 h;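 active = inhibition of 40% or more at the single tested concentration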;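 also: wild-type TIM10 isogenic control strain grown at permissive 25 °C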
# tim23-1 inh – growth inhibitors of tim23-1 mutant yeast. AID 463212. 330,000 compounds, 1.3% hits. S. cerevisiae tim23-1 growth, BacTiter-Glo luminescence, 24 h. inhibition, % at 20 µM;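 active = growth inhibition of the mutant yeast at or above 50%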;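 also: temperature-sensitive mutant grown at 25 °C; plate controls were DMSO-treated mutant yeast for no effect and medium wells lacking yeast for full effect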
# UPR CHOP act – apoptotic UPR (CHOP) activation; CHO-CHOP luciferase reporter, luminescence; percent of tunicamycin response over DMSO baseline; activation, % at 10 µM; 330,000 compounds, 0.34% hits;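 active = at 10 µM dose, activation of 40% or more, normalized to positive control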;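 also: 100% = tunicamycin at 10 µg/mL and 0% = DMSO alone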
#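 Material: CHO-CHOP cells, stable luciferase reporter of PERK-eIF2a-CHOP signalling; quantity: 500 reporter cells seeded per well; buffer or medium: F12 medium containing 10% fetal bovine serum; compound: one dose, 10 µM in 0.5% DMSO; incubation: 6 h compound treatment, 37 °C; measured by: Steady-Glo luciferase luminescence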
# UPR XBP1 act – adaptive UPR (XBP1) activation | CHO-XBP1 luciferase reporter, IRE1-XBP1 UPR activation, luminescence; percent of tunicamycin response, DMSO as zero | activation, % at 20 µM | 330,000 compounds, 0.33% hits;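 active = versus positive control, 20 µM dose yields 30% or more activation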;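 also: 100% = tunicamycin at 10 µg/mL and 0% = DMSO only wells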
#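 Material: CHO cell line with stable XBP1 luciferase reporter; buffer or medium: F12 medium containing 10% fetal bovine serum; compound: single point, 20 µM final compound, 1% DMSO; incubation: 6 h treatment, 37 °C; measured by: glow luminescence from Steady-Glo reagent; evaluation: activation, % of tunicamycin; control set: tunicamycin high, DMSO low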
# tim10-1 inh – inhibits growth of tim10-1 mutant yeast | S. cerevisiae tim10-1 ts strain growth, BacTiter-Glo, 24 h | inhibition, % at 20 µM | 330,000 compounds, 2.2% hits | AID 463190;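 active = inhibition of at least 40%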;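 also: mutant grown at 25 °C; 0% = DMSO wells with yeast and 100% = wells holding no yeast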
# tim23-1 conf – tim23-1 yeast growth inhibition, confirmed | shares compounds with tim23-1 inh | S. cerevisiae tim23-1 growth, BacTiter-Glo luminescence, 24 h | inhibition, % at 20 µM | 4,400 compounds, 83% hits | AID 463218;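 active = inhibition above about 39% in either of two replicate wells at 20 µM, limit read from the data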;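 also: temperature-sensitive tim23-1 mutant grown at 25 °C; 0% = DMSO wells with yeast and 100% = medium wells without yeast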
# Active calls of the source: *; . = not tested or not shown.
SMILES,TIM10 inh,tim23-1 inh,UPR CHOP act,UPR XBP1 act,tim10-1 inh,tim23-1 conf
COc1cccc(C(=O)Nc2ccccc2C(=O)N2CCCC2)c1,1.8,94.5*,0.0,-1.7,19.8,12.1
c1ccc(-c2ccnc3nc(N4CCN(c5ccccc5)CC4)nn23)cc1,30.1,51.4*,0.8,2.2,17.0,37.0
Cc1nc2nc(-c3cccs3)[nH]c2cc1Br,12.7,61.3*,6.3,3.2,-7.4,55.0*
COc1ccc(-c2cc(-c3ccccc3)n[nH]2)c(O)c1,4.1,68.8*,6.0,0.7,10.2,57.5*
O=C(CN1C(=O)C(=O)N(CCC2=CCCCC2)C1=O)c1c[nH]c2ccccc12,39.5,60.0*,3.4,-1.8,13.4,38.8*
O=C(CSc1ccc(-c2ccc(F)cc2)nn1)NC1CCCCC1,15.8,3.3,0.5,9.6,7.7,.
CC(=O)c1cc(CC(=O)N2CCc3c([nH]c4ccccc34)C2c2ccccn2)cs1 (centres undefined),-12.0,1.5,-2.5,-3.3,-9.4,.
COC(=O)c1cccc(NC(=O)c2ccc(OC)c(Cl)c2)c1,15.4,56.7*,1.8,1.3,10.6,48.1*
CC(=O)C[C@@H](O)CC(=O)[C@@H]1OC(=O)CCCCCc2ccccc21,-4.0,8.9,0.4,-2.6,5.9,.
CCOc1ccc2oc(C(=O)Nc3ccc4c(c3)OCO4)c(C)c2c1,11.9,95.3*,8.0,2.5,-5.8,17.2
O=C(NCCO)c1ccc2c3n(nc2c1)-c1ccccc1CO3,11.3,4.8,0.6,1.9,12.5,.
CC(C)N(C(=S)Nc1cc(S(=O)(=O)N2CCOCC2)ccc1Cl)c1ccccc1,9.1,3.2,-0.2,-0.6,-3.3,.
N#Cc1cn(-c2ccccc2)nc1-c1ccc2c(c1)OCCO2,6.7,1.5,12.5,6.5,16.4,.
S=c1[nH]nc(C2CCCCC2)n1/N=C/c1ccccc1,23.1,67.2*,-0.6,1.5,32.2,39.8*
NS(=O)(=O)c1ccc(N2N=C(c3ccccc3)CC2c2cccc(Cl)c2)cc1 (centres undefined),17.1,52.6*,2.1,9.2,24.1,31.2
C[C@@]12C(=O)Nc3ccc(F)cc3C(=O)N1[C@H]1c3cc(Cl)ccc3OC[C@@H]1[C@@H]2c1ccccc1,22.9,54.2*,0.6,2.4,20.3,53.5*
Nn1cnnc1N/N=C/c1cc(Br)cc(Br)c1O,39.1,56.8*,-5.1,0.7,4.4,60.1*
CS(=O)(=O)Nc1ccccc1C(=O)NCCSc1ccc(Cl)cc1,10.3,25.7,-1.3,-3.8,4.5,.
CN(C#N)c1nc(Cl)nc(Nc2cccc(Cl)c2)n1,13.1,69.0*,7.4,8.5,39.8,-54.6
Cc1nn(CCCC(=O)NC(C)c2ccccc2)c(=O)c2nn(-c3ccccc3)c(C)c12 (centres undefined),2.9,-23.7,-1.6,-1.2,6.6,.
FC(F)Oc1ccc(/C=N/n2c(Cc3ccc(Br)cc3)n[nH]c2=S)cc1,31.0,51.0*,-0.6,1.2,29.4,53.0*
O=C(Cc1c(F)cccc1Cl)N1CCOCC1,-2.8,6.0,0.3,-3.5,2.8,.
C[C@@]12C(=O)Nc3ccc(Cl)cc3C(=O)N1[C@H]1c3ccccc3OC[C@@H]1[C@@H]2c1ccccc1,-0.2,61.3*,0.0,-0.7,23.0,57.2*
CC(=O)c1ccccc1OC(=O)COc1ccc(Cl)cc1C,25.1,54.1*,-2.7,-2.5,20.7,45.7*
COc1cccc(C(=O)Nc2cccc(-c3ccccc3)c2)c1,24.8,54.9*,-0.2,1.0,32.2,48.5*
SMILES,TIM10 inh,tim23-1 inh,UPR CHOP act,UPR XBP1 act,tim10-1 inh,tim23-1 conf
COC(=O)C1=C(C(=O)OC)C(c2cc(Cl)ccc2O)c2sc(=O)[nH]c2S1 (centres undefined),33.0,62.1*,0.2,1.8,34.4,57.7*
Oc1ccccc1-c1cc(-c2ccc(F)cc2)n[nH]1,25.3,67.7*,7.1,1.4,39.3,60.9*
COc1ccc(Nc2nc(-c3cccs3)nc3ccccc23)cc1,25.7,43.9,-0.1,1.4,36.8,.
CCOC(=O)C1=C(C2=CCCCC2)c2ccc(OC)cc2N(S(=O)(=O)C(F)(F)F)C1C(=O)OCC (centres undefined),24.6,53.2*,5.1,2.7,35.8,39.5*
COc1ccccc1/C=C1/SC(=S)N(CCC(=O)Nc2cccnc2)C1=O,13.6,25.1,2.0,-3.1,15.5,.
C[C@@]12C(=O)Nc3ccc(F)cc3C(=O)N1[C@H]1c3ccccc3OC[C@@H]1[C@@H]2c1ccccc1,-1.3,45.7,-0.5,1.0,-2.8,.
COc1ccc(N2CC(C(=O)N3CCN(Cc4ccc5c(c4)OCO5)CC3)CC2=O)cc1 (centres undefined),-10.6,15.3,0.0,-4.4,12.5,.
CN(C)c1ccc(/C=C/C(=O)c2c(O)c3ccccc3oc2=O)cc1,13.2,19.2,3.1,0.0,-2.2,.
CCOC(=O)C1CCN(C(=O)Cc2c(C(=O)O)n(C)c3ccccc23)CC1,-2.9,77.2*,-1.0,-1.9,12.4,1.4
Cn1c(=NC(=O)c2ccccc2[N+](=O)[O-])sc2cccc(F)c21,-8.9,97.0*,2.2,2.1,2.2,-14.8
CCCCC[C@H]1CN(Cc2ccccc2)C(=O)[C@@H]1CC(=O)NCc1ccccc1,14.5,41.7,0.8,-0.7,37.9,.
O=C(N/N=C/C(Cl)=C\c1ccccc1)c1cccs1,25.5,64.3*,4.8,6.1,-27.1,64.4*
CCOc1cccc(CNCc2ccc(C(=O)O)cc2)c1,-13.7,89.0*,0.1,-0.1,-10.3,18.2
O=C(COC(=O)CC1CCCC1)Nc1ccc(Cl)cn1,33.1,59.5*,-0.5,-2.7,15.2,55.4*
O=C(Nc1nccs1)c1ccc(-c2ccccc2[N+](=O)[O-])o1,18.7,29.2,4.2,0.9,-1.7,.
c1ccc2cc(OCc3nc4ccccc4[nH]3)ccc2c1,26.9,51.6*,1.6,1.6,22.0,29.9
CCN(CC(=O)NCc1cccs1)C(=O)Cc1ccc(C)c(C)c1,6.8,18.2,2.5,-1.8,25.5,.
CCC(C)n1cnc2c(c1=O)c1nc3ccccc3nc1n2Cc1ccc(OC)cc1 (centres undefined),34.7,53.1*,-1.1,7.6,37.3,52.2*
O=C(NC(=S)Nc1cccc(Cl)c1N1CCCCC1)c1ccco1,34.2,50.8*,-0.6,2.5,38.1,28.6
COc1cc(OC)cc(-c2cc3ccc(OC)cc3cn2)c1,13.3,51.2*,2.4,2.5,25.7,54.5*
CCOc1ccc(/C=N/n2c(C3CCCCC3)n[nH]c2=S)cc1,36.8,73.9*,0.5,0.0,28.2,21.2
NNC(=O)c1cc2cc3ccccc3nc2s1,-9.3,24.7,3.4,4.3,-43.9,.
COc1cc(/C=C/c2cccc[n+]2C)ccc1OCC(=O)Nc1ccccc1C,-3.0,-15.9,1.2,0.2,4.3,.
Cc1nc2scc(C)n2c(=O)c1S(=O)(=O)Nc1ccc(OC(F)(F)F)cc1,7.1,60.0*,-0.3,-0.2,10.1,64.5*
Cc1ccc2nc(N(CCN(C)C)C(=O)c3cc(Cl)sc3Cl)sc2c1,7.5,3.1,5.6,0.0,14.8,.
